Source: ChEMBL document CHEMBL4354804, “Discovery of a New Isoxazole-3-hydroxamate-Based Histone Deacetylase 6 Inhibitor SS-208 with Antitumor Activity in Syngeneic Melanoma Mouse Models” (J Med Chem, 2019)
pIC50: −log10 of the molar value. Active and inactive are the calls of the source. No cut-off for these calls is given here.

Key:
Histone deacetylase 1 = Histone deacetylase 1 (Homo sapiens, UniProt Q13547); assay: (§1) Inhibition of recombinant full length C-terminal His/FLAG tagged human HDAC1 (1 to 482 residues) expressed in baculovirus infected sf9 insect cells using p53 (379 to 382 residues) derived fluorogenic peptide RHKKAc as substrate preincubated for 5 to 10 mins followed by substrate addition and further incubated for 2 hrs by fluorescence assay
Sequence of Histone deacetylase 1 (Q13547 whole entry, the tested form may be a part): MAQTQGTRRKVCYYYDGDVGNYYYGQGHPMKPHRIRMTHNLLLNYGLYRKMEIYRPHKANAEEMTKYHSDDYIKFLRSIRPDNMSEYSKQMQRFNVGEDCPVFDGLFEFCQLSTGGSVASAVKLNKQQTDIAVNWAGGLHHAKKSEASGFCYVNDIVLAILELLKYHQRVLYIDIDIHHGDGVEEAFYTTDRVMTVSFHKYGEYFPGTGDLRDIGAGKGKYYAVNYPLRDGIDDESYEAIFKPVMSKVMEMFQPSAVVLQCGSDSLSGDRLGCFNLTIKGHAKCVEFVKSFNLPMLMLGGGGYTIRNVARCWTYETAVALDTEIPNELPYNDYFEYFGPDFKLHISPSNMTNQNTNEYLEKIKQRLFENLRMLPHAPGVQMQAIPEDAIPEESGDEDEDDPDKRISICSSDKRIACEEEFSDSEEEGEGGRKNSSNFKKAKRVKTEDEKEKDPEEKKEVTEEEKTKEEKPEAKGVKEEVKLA

[1] = biological target: T1, Protein deacetylase HDAC6 (Homo sapiens, UniProt Q9UBN7); assay: as §1, with “N-terminal GST-tagged” for “full length C-terminal His/FLAG tagged”, “HDAC6” for “HDAC1”, “1215” for “482”
T1 sequence (Q9UBN7 whole entry): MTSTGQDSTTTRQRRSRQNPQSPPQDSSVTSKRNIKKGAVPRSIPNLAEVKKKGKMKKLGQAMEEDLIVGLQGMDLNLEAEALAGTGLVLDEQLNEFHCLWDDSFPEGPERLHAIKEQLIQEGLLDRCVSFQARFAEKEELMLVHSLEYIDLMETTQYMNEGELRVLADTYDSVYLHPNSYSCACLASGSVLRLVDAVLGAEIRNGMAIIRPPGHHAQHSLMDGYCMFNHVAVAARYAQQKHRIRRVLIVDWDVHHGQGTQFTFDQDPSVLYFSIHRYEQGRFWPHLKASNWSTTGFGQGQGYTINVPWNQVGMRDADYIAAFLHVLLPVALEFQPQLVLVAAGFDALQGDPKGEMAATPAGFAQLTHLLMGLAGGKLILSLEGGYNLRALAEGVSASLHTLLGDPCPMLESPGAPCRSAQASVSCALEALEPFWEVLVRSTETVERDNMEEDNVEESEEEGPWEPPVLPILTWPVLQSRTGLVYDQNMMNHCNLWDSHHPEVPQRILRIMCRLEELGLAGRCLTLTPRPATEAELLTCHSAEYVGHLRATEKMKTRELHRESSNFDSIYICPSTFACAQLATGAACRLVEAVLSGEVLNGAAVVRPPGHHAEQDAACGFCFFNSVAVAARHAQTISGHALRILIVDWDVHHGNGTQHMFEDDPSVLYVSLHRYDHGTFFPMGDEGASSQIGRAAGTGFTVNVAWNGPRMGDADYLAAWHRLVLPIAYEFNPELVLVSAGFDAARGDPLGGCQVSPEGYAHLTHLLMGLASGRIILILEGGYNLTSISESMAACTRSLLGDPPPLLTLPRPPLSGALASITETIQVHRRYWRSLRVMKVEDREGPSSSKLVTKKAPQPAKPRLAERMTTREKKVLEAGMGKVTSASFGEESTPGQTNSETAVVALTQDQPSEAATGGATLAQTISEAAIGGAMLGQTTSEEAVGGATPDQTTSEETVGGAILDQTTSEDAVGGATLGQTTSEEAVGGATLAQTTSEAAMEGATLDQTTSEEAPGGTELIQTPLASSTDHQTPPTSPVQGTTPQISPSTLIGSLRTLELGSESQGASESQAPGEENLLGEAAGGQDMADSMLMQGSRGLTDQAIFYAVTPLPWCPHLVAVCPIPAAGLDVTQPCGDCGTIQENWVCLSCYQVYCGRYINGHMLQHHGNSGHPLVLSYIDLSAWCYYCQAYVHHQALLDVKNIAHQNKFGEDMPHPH

Homo sapiens [2] = organism: Homo sapiens; assay: Selectivity index, ratio of IC50 for recombinant full length C-terminal His/FLAG tagged human HDAC1 (1 to 482 residues) expressed in baculovirus infected sf9 insect cells using p53 (379 to 382 residues) derived fluorogenic peptide RHKKAc as substrate preincubated for 5 to 10 mins followed by …
Homo sapiens [3] = organism: Homo sapiens; assay: Selectivity index, ratio of IC50 for recombinant human full length C-terminal His/FLAG-tagged HDAC1 expressed in baculovirus infected Sf9 insect cells using fluorogenic HDAC as substrate measured after 30 mins by fluorescence based analysis to IC50 for recombinant human full length C-terminal […] expressed in baculovirus infected Sf9 insect cells using fluorogenic HDAC as substrate measured after 30 mins by fluorescence based analysis
[4] = biological target: T1, Protein deacetylase HDAC6; assay: Inhibition of recombinant N-terminal GST-tagged human HDAC6 (1 to 1215 residues) expressed in baculovirus infected sf9 insect cells using RHK-K(Ac)-AMC as substrate after 90 mins by fluorescence assay
Homo sapiens [5] = organism: Homo sapiens; assay: Selectivity index, ratio of IC50 for recombinant full length C-terminal His/FLAG tagged human HDAC1 (1 to 482 residues) expressed in baculovirus infected sf21 insect cells using RHK-K(Ac)-AMC as substrate after 60 mins by fluorescence assay to IC50 for recombinant N-terminal GST-tagged human HDAC6 (1 to 1215 residues) expressed in baculovirus infected sf9 insect cells using RHK-K(Ac)-AMC as substrate after 90 mins by fluorescence assay
T-24 = assay: Induction of cell death in human T24 cells at 0.1 to 25 uM; format: cell-based; conditions: t-24, 25 µM
[6] = Induction of cell death in mouse SM1 cells at 0.1 to 25 uM; format: cell-based
[7] = Effect on cell viability in mouse SM1 cells up to 10 uM by ApoTox-Glo triplex assay; format: cell-based
Summary of the method: (§2)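 SM1 cells treated with HDAC inhibitors, with pan-HDACi and assay controls on every plate. ApoTox-Glo triplex readout: viability fluorescence 400Ex/505Em, cytotoxicity fluorescence 485Ex/520Em, then caspase 3/7 reagent read by luminescence for apoptosis.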

[8] = Cytotoxicity against mouse SM1 cells at 0.1 to 25 uM by ApoTox-Glo triplex assay; format: cell-based; summary of the method: as §2
[9] = Induction of apoptosis in mouse SM1 cells at 0.1 to 25 uM by caspase3/7 reagent based luminescence assay; format: cell-based; summary of the method: as §2
PC-3 = assay: Induction of cell death in human PC3 cells at 0.1 to 25 uM; format: cell-based; conditions: pc-3, 25 µM
5637 = assay: Induction of cell death in human 5637 cells at 0.1 to 25 uM; format: cell-based; conditions: human, 5637, 25 µM
Homo sapiens [10] = organism: Homo sapiens; assay: Selectivity index, ratio of IC50 for recombinant full length human HDAC1 expressed in Escherichia coli cells using Fluor de Lys as substrate preincubated for 15 mins followed by substrate addition for 60 mins by fluorescence assay to IC50 for recombinant full length human HDAC6 expressed in baculovirus infected sf9 insect cells using Fluor de Lys as substrate preincubated for 15 mins followed by substrate addition for 60 mins by fluorescence assay
[11] = biological target: T2, Protein deacetylase HDAC6 (Mus musculus) (UniProt Q9Z2V5); assay: Inhibition of HDAC6 in mouse SM1 cells assessed as increase in acetylated alpha-tubulin level at 5 to 10 uM after 24 hrs by Western blot analysis; format: cell-based
T2 sequence (whole entry): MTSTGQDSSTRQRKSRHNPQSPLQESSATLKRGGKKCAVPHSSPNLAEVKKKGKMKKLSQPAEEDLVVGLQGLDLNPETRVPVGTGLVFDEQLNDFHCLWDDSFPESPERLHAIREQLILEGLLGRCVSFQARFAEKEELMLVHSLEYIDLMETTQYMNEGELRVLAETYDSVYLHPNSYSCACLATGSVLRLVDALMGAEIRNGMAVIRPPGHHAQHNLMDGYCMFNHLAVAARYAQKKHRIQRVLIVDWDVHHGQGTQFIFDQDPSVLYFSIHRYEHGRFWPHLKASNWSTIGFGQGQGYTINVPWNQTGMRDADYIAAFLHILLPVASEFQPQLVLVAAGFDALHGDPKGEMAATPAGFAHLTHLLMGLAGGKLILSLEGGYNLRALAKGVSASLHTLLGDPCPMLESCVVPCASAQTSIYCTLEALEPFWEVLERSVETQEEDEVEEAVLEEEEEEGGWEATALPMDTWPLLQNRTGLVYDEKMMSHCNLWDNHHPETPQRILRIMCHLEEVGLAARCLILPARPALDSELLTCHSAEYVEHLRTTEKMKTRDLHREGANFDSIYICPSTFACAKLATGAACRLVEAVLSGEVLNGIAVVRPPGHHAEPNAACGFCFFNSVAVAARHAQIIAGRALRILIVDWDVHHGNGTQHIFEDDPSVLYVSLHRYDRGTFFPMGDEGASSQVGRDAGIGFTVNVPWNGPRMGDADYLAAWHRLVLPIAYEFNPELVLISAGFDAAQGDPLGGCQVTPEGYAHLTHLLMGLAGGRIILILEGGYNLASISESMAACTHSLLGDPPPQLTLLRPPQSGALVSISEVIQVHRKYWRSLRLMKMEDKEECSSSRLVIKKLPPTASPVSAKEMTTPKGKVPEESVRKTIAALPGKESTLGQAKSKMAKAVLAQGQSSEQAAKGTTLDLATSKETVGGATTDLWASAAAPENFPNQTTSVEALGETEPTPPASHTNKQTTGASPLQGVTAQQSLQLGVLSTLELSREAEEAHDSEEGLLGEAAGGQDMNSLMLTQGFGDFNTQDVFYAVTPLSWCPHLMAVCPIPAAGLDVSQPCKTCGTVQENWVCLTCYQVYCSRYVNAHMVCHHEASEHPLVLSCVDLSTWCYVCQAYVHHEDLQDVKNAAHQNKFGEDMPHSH

pIC50 (Histone deacetylase 1) | pIC50 [1] | SMILES | Ratio IC50 (Homo sapiens [2]) | other results
< 4.52 | 5.36 | O=C(NO)c1cc(CCCCn2ccc3cc(Cl)c(Cl)cc32)on1 | > 7 | 
 |  | CC(C)(C)OC(=O)Nc1ccc(-c2cc(C(=O)NCc3ccc(C(=O)NO)cc3)no2)cc1 | 1320 | 
 | 8.00 | O=C(NCCc1cc(C(=O)NO)no1)c1ccc2ccccc2c1 | 294 | 
4.95 | 6.16 | O=C(NO)c1cc(CCCCN2CCCc3cc(Cl)ccc32)on1 | 16 | 
< 4.52 | 6.70 | O=C(NO)c1cc(CCCOc2ccc(Cl)c(Cl)c2)on1 | > 152 | 
< 4.52 |  | O=C(NO)c1cc(CCCCc2ccc(Cl)c(Cl)c2)on1 |  | 
< 4.52 | 6.72 | O=C(NCCc1cc(C(=O)NO)no1)c1ccccc1 | > 155 | 
 |  | O=C(NCCc1cc(C(=O)NO)no1)c1cccc(-c2ccccc2)c1 | 85 | 
 |  | O=C(NO)c1ccc(CN(CCO)C(=O)Cc2ccccc2)cc1 |  | Ratio IC50 (Homo sapiens [3]): 36
 |  | Cc1nc2ccccc2n1Cc1ccc(C(=O)NO)cc1F |  | pIC50 [4]: 9.09; Ratio IC50 (Homo sapiens [5]): 11100
 |  | O=C(CCc1cc(C(=O)NO)no1)Nc1nc(-c2ccccc2)cs1 | 9.9 | 
 |  | CN1CCc2c(c3ccccc3n2Cc2ccc(C(=O)NO)cc2)C1 [TUBASTATIN A] |  | Activity (T-24): Non-Toxic; Activity [6]: Non-Toxic; Activity [7]: Non-Toxic; Activity [8]: Non-Toxic; Activity [9]: Non-Toxic; Activity (PC-3): Non-Toxic; Activity 5637: Non-Toxic
 |  | O=C(NO)c1ccc(Cn2c3c(c4ccccc42)S(=O)(=O)CC3)cc1 |  | Ratio IC50 (Homo sapiens [10]): 1460
< 4.52 |  | O=C(NO)c1cc(CCCCN2c3ccc(Cl)cc3CCc3cc(Cl)ccc32)on1 | > 22 | 
8.49 |  | CC(C)(C)OC(=O)Nc1ccc(-c2cc(C(=O)NCCCCCCC(=O)NO)no2)cc1 |  | 
 |  | CCCCN(Cc1ccc(C(=O)NO)cc1)C(=O)Nc1ccccc1 [NEXTURASTAT A] |  | Activity (T-24): Non-Toxic; Activity [6]: Non-Toxic; inhibition [11]: Active; Activity [7]: Non-Toxic; Activity [8]: Non-Toxic; Activity [9]: Non-Toxic; Activity (PC-3): Non-Toxic; Activity 5637: Non-Toxic
< 4.52 | 5.70 | CC1(C)CCN(CCCCc2cc(C(=O)NO)no2)c2ccc(Cl)cc21 | > 15 | 
